For assay [1], the system named is HepG2. Description: Cytotoxicity against human HepG2 cells after 72 hrs by MTT assay. The format is functional, cell-based. The note with it: HepG2, 72 h. An outline of the steps: (§1)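 MTT assay. Cells were plated and grown 24 h at 37 °C, 5% CO2, then exposed to compound in medium with 0.1% DMSO for 72 h. MTT (5 mg/mL in PBS) was added for 4 h and absorbance read at 490 nm. IC50 was taken from dose-response curves; at least three independent experiments.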
A general note: Formazan colour is commonly taken as a measure of viable cells.

A short description of assay [2]: Induction of NO release assessed as nitrite formation in PBS at 100 uM up to 300 mins by Griess assay. An outline of the steps: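 Compound at 100 μM was incubated at 37 °C in PBS, pH 7.4, containing 2% DMSO and 5.0 mM L-cysteine, in acellular or HepG2 cell lysates, and sampled over time. Samples were mixed with Griess reagent at 37 °C for 15 min and read at 540 nm. Nitrite was quantified against a sodium nitrite standard curve, in triplicate.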
In general terms: Griess reagent forms a coloured azo dye with nitrite.

Assay [3] relates to HepG2. Description: Cytotoxicity against human HepG2 cells at 2 uM after 72 hrs by MTT assay. Type of assay: functional, cell-based. An outline of the steps: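 HepG2 cells were pretreated for 2 h with graded concentrations of carboxy-PTIO (an NO scavenger), or left unpretreated. They were then exposed to 2 μM compound for 72 h, and growth was assessed by MTT. Mean ± SD, n=3.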

The next assay has as its system HCT-116. Description: Cytotoxicity against human HCT116 cells after 72 hrs by MTT assay. The note with it: HCT-116, 72 h. The format is functional, cell-based. An outline of the steps: as §1
In a further assay the test system is HL-60. Description: Cytotoxicity against human HL60 cells after 72 hrs by MTT assay. Type of assay: functional, cell-based. The note with it: HL-60, 72 h. An outline of the steps:
as §1

Assay [4] has as its system HepG2. Description: Cell cycle arrest in human HepG2 cells assessed as accumulation at G2 phase at 0.5 uM after 72 hrs by propidium iodide staining based flow cytometric method (reference value: 17.45%). Type of assay: functional. In a few lines: (§2)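 HepG2 cells were seeded and grown 24 h at 37 °C, 5% CO2. They were then exposed to 0, 0.5, 1 or 2 μM for 72 h, fixed in 70% ethanol at 4 °C for 12 h, and stained with RNase A plus propidium iodide for 30 min. DNA content was measured by flow cytometry to give the cell-cycle phase distribution.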

In assay [5] the test system is HepG2. Kind of assay: Cell cycle arrest in human HepG2 cells assessed as accumulation at S phase at 2 uM after 72 hrs by propidium iodide staining based flow cytometric method (reference value: 25.78%). The format is functional. An outline of the steps: as §2
On the technique in general: In flow cytometry, cells or beads pass a laser one at a time.

The test system of assay [6] is HepG2. Kind of assay: Induction of apoptosis in human HepG2 cells assessed as early apoptotic cells at 1 uM after 72 hrs by Annexin V-APC/7-AAD staining based flow cytometric method (reference value: 2.06%). Type of assay: functional.
Assay [7] concerns HepG2. Kind of assay: Induction of apoptosis in human HepG2 cells assessed as early apoptotic cells at 2 uM after 72 hrs by Annexin V-APC/7-AAD staining based flow cytometric method (reference value: 2.06%). Type of assay: functional.
Assay [8] relates to HepG2. Description: Induction of apoptosis in human HepG2 cells assessed as late apoptotic cells at 2 uM after 72 hrs by Annexin V-APC/7-AAD staining based flow cytometric method (reference value: 0.51%). The format is functional.
The subject of assay [9] is HepG2. Kind of assay: Disruption of mitochondrial membrane potential in human HepG2 cells assessed as collapse of the mitochondrial membrane potential at 0.5 uM after 72 hrs by JC1 staining based flow cytometric method (reference value: 3.05%). Type of assay: functional. An outline of the steps: (§3)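 HepG2 cells were exposed to 0, 0.5, 1 or 2 μM for 72 h, washed in PBS, and resuspended in JC-1 incubation buffer at 37 °C for 15 min. The fractions of cells with healthy or collapsed mitochondrial membrane potential were determined by flow cytometry.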

Assay [10] deals with HepG2. Kind of assay: Disruption of mitochondrial membrane potential in human HepG2 cells assessed as collapse of the mitochondrial membrane potential at 1 uM after 72 hrs by JC1 staining based flow cytometric method (reference value: 3.05%). The format is functional. In a few lines:
as §3

Another assay has as its system H22. Kind of assay: Antitumor activity against […] H22 cells xenografted in ICR mouse assessed as tumor growth inhibition at 30 mg/kg, iv administered once daily for 21 days measured post last dose relative to control. The note with it: 504 h, read-out: TGI. The format is functional.

The text below walks through data of ChEMBL document CHEMBL4024711, “Design, synthesis and biological evaluation of novel nitric oxide-donating protoberberine derivatives as antitumor agents” (Eur J Med Chem, 2017).

Molecules are shown by their SMILES. Active and inactive are the calls of the source. The rule behind the calls is not given here.

The term IC50 denotes the point on the concentration scale where inhibition reaches its midpoint. Low readings indicate inhibition by little substance, high ones a need for much substance. Regarding `COc1cc2c(cc1OC)-c1c(Br)c3ccc(OC)c(OCCCCCCCCO[N+](=O)[O-])c3c[n+]1CC2.[Br-]`, the results for the IC50 with HepG2 [1], in the assay with HCT-116 and in the assay on HL-60 were 1.36 µM, 2.29 µM and 1.26 µM, respectively. The outcome (in assay [2]; in the assay with HepG2 [3]) was Active. The Activity in the assay on HepG2 [4] is 23.38%; in the assay on HepG2 [5], 24.23%; in the assay with HepG2 [6], 22.97%; in the assay with HepG2 [7], 41.13%; in the assay on HepG2 [8], 10.01%; with HepG2 [9], 12.1%. For the same molecule, the Activity in the assay on HepG2 [10] came out at 25.5%. Besides, the inhibition in vivo at 30 mg/kg in the assay on H22 was 62.5%.
